Measurements: ChEMBL document CHEMBL3351262, “Design and synthesis of new benzimidazole-carbazole conjugates for the stabilization of human telomeric DNA, telomerase inhibition, and their selective action on cancer cells” (J Med Chem, 2014)
The source made the active and inactive calls. The calls are words filed in the database; no cut-off is given here.

Columns and labels:
[1] = Binding affinity to human Hum21 [5'-G3(T2AG3)3-3'] G-quadruplex DNA at 0.4 uM in 10 mM pH 7.4 Tris-Hcl buffer containing 0.1 mM EDTA and […] by fluorescence spectroscopy
Calf thymus DNA [2] = assay: Binding affinity to calf thymus DNA in 10 mM pH 7.4 Tris-Hcl buffer containing 0.1 mM EDTA and 40 mM NaCl by fluorescence spectroscopy; assay type: nucleic-acid assay, Bos taurus
In short: (§1)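 CT DNA was in the same Tris/EDTA buffer with 40 mM NaCl. 0.4 μM ligand was titrated with preformed DNA, incubated 10 min at 20 °C, and excited at 300 or 330 nm. Kd and binding stoichiometry n came from the emission titration.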

HeLa [3] = assay: Induction of apoptosis in human HeLa cells assessed as nuclear fragmentation at 10 uM after 12 hrs by propidium iodide staining based FACS analysis; assay type: functional, cell-based
HeLa [4] = assay: Induction of apoptosis in human HeLa cells at 10 uM after 12 hrs by Annexin V and propidium iodide staining based FACS analysis; assay type: functional
In short: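 HeLa cells were seeded at 0.25 million per well, and after 24 h exposed to 10 μM ligand for 12 h. Cells were washed, trypsinized and resuspended in HEPES binding buffer (0.14 M NaCl, 2.5 mM CaCl2). They were stained with Annexin V-FITC and PI (final 1 μg/mL, 5 min), then analyzed by flow cytometry. Gated Annexin-only-positive cells were scored as apoptotic.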

Calf thymus DNA [5] = assay: Binding affinity to calf thymus DNA at 0.4 uM in 10 mM pH 7.4 Tris-Hcl buffer containing 0.1 mM EDTA and 40 mM NaCl by fluorescence spectroscopy; assay type: nucleic-acid assay; settings: Bos taurus; in short: as §1
[6] = Drug uptake in nucleus of human HeLa cells at 10 uM after 12 hrs by confocal microscopy; assay type: ADME, cell-based
In short: (§2)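 Cells were grown on glass coverslips and treated with 10 μM ligand for 12 h. They were washed in DPBS, fixed in 4% paraformaldehyde for 10 min, and permeabilized with 0.1% Triton X-100 for 5 min. Nuclei were counterstained with propidium iodide. Blue ligand fluorescence and nuclear localization were imaged by confocal microscopy.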

Homo sapiens [7] = species on record: Homo sapiens; assay: Binding affinity to human Hum21 [5'-G3(T2AG3)3-3'] G-quadruplex DNA in 10 mM pH 7.4 Tris-Hcl buffer containing 0.1 mM EDTA and […] by CD spectroscopy
[8] = Binding affinity to human Hum21 [5'-G3(T2AG3)3-3'] G-quadruplex DNA at 0.4 uM in 10 mM pH 7.4 Tris-Hcl buffer containing 0.1 mM EDTA and 0.1 mM NaCl by fluorescence spectroscopy
HEK-293T [9] = assay: Cytotoxicity against transformed HEK293T cells at 2 and 5 uM after 15 days by MTT assay; settings: Homo sapiens
HEK-293T [10] = assay: Cytotoxicity against transformed HEK293T cells after 72 hrs by MTT assay; assay type: functional, cell-based; settings: Homo sapiens
In short: (§3)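 Cells were seeded at 15.0 × 10³/well and grown 72 h to >70% confluency. They were treated with ligand or 0.1% DMSO in 10% FBS for 72 h at 37 °C, 5% CO2, then given fresh DMEM/10% FBS. MTT (5 mg/mL stock) was added for 4 h, formazan dissolved in DMSO, and read at 595 nm. Viability was normalized to untreated cells after DMSO-blank subtraction. Doses were run in triplicate, with at least three independent experiments.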

Calf thymus DNA [11] = assay: Binding affinity to calf thymus DNA in 10 mM pH 7.4 Tris-Hcl buffer containing 0.1 mM EDTA and 40 mM NaCl by CD spectroscopy; settings: Bos taurus
HFF [12] = assay: Cytotoxicity against HFF cells at 0.5 to 8 uM after 72 hrs by MTT assay; assay type: cell-based; settings: human; in short: as §3
[13] = Displacement of thiazole orange from telomeric duplex DNA (unknown origin) in presence of 10 mM pH 7.4 Tris-Hcl buffer containing 0.1 mM EDTA and […] by fluorescent intercalator displacement assay
Homo sapiens [14] = species on record: Homo sapiens; assay: Binding affinity to human Hum21 [5'-G3(T2AG3)3-3'] G-quadruplex DNA assessed as change in melting temperature in 10 mM pH 7.4 Tris-Hcl buffer containing 0.1 mM EDTA and […] measured after 12 hrs by UV-Vis absorption sperctrometry (reference value: 7 to 13 degC)
HEK-293T [15] = assay: Cytotoxicity against transformed HEK293T cells at 0.5 to 8 uM after 72 hrs by MTT assay; assay type: functional, cell-based; settings: Homo sapiens; in short: as §3
[16] = Drug uptake in nucleus of human HeLa cells at 10 uM after 12 hrs by propidium iodide staining; assay type: ADME, cell-based; in short: as §2
[17] = Binding affinity to human Hum21 [5'-G3(T2AG3)3-3'] G-quadruplex DNA at 5 uM in 10 mM pH 7.4 Tris-Hcl buffer containing 0.1 mM EDTA and 0.1 M NaCl by UV-Vis absorption sperctrometry
[18] = Displacement of thiazole orange from calf thymus double stranded DNA in presence of 10 mM pH 7.4 Tris-Hcl buffer containing 0.1 mM EDTA and […] by fluorescent intercalator displacement assay; set-up: species or system Bos taurus
Homo sapiens [19] = species on record: Homo sapiens; assay: Induction of formation of human Hum21 [5'-G3(T2AG3)3-3'] G-quadruplex DNA at [compound]/[DNA] ratio of 5 in 10 mM pH 7.4 Tris-Hcl buffer containing 0.1 mM EDTA and […] by CD spectroscopy
In short: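 Hum21 was folded in the presence of ligand at the stated [L]:[DNA] ratio in 10 mM Tris-HCl pH 7.4, 0.1 mM EDTA, 0.1 M KCl or NaCl. Annealing was 95 °C for 5 min with slow cooling to 24 °C over 24 h. Topology was read from CD spectra recorded at 20 °C.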

[20] = Drug uptake in cytoplasm of HFF cells at 10 uM after 12 hrs by confocal microscopy; assay type: ADME, cell-based; settings: human; in short: as §2
[21] = Displacement of thiazole orange from human Hum21 [5'-G3(T2AG3)3-3'] G-quadruplex DNA in presence of 10 mM pH 7.4 Tris-Hcl buffer containing 0.1 mM EDTA and […] by fluorescent intercalator displacement assay
[22] = Binding affinity to human Hum21 [5'-G3(T2AG3)3-3'] G-quadruplex DNA at 5 uM in 10 mM pH 7.4 Tris-Hcl buffer containing 0.1 mM EDTA and 0.1 M KCl by UV-Vis absorption sperctrometry
HFF [23] = assay: Induction of apoptosis in HFF cells assessed as nuclear fragmentation at 10 uM after 12 hrs by propidium iodide staining based FACS analysis; assay type: cell-based; settings: human
[24] = target: Telomerase reverse transcriptase (Homo sapiens, UniProt O14746); assay: Inhibition of telomerase isolated form human A549 cells by TRAP-LIG assay
A549 = assay: Cytotoxicity against human A549 cells at 0.5 to 8 uM after 72 hrs by MTT assay; assay type: functional, cell-based; in short: as §3

Sequence of Telomerase reverse transcriptase (O14746 whole entry): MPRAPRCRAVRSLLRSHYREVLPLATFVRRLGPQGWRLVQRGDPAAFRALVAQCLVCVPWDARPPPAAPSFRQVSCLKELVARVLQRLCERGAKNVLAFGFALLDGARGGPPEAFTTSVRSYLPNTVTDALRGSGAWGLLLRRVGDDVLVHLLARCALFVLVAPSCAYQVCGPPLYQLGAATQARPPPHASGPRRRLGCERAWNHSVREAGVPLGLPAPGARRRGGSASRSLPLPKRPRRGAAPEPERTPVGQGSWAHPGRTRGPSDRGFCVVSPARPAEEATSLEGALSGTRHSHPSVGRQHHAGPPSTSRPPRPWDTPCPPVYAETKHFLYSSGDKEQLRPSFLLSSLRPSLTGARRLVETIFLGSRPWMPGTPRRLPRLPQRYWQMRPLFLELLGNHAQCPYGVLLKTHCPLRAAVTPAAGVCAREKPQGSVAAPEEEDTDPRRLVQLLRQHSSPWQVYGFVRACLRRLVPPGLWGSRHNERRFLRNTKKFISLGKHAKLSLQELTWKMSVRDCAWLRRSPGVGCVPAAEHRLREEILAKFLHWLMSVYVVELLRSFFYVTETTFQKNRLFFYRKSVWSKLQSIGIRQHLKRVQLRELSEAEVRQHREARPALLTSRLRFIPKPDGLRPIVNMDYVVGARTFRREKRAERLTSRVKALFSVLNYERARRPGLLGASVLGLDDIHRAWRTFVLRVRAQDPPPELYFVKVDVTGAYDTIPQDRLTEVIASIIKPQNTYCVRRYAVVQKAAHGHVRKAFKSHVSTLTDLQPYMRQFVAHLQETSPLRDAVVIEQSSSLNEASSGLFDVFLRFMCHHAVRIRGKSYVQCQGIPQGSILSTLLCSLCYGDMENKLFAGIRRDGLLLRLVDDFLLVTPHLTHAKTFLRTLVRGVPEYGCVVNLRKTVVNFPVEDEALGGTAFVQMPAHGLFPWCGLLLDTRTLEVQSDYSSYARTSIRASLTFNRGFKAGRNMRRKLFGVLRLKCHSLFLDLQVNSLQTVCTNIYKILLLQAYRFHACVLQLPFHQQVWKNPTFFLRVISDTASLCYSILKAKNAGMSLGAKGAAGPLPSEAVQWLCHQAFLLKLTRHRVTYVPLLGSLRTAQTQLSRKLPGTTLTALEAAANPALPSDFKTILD

In the case of `CN1CCN(CCCCn2c3ccc(-c4nc5cc(N6CCN(CCO)CC6)ccc5[nH]4)cc3c3cc(-c4nc5cc(N6CCN(CCO)CC6)ccc5[nH]4)ccc32)CC1`, the Kd [1] is reported as 30 nM, the Kd (Calf thymus DNA [2]) is reported as 25000 nM and the Activity (HeLa [3]) is reported as “Active”. For the same compound, the Activity (HeLa [4]) was 55%, the Activity (Calf thymus DNA [5]) was “inactive” and the Drug uptake [6] was “Active”. For the same compound, the Activity (Homo sapiens [7]) was “Active”, the Kd [8] was 80 nM and the inhibition (HEK-293T [9]) was “Active”. The IC50 (HEK-293T [10]) was 8000 nM, the Activity (Calf thymus DNA [11]) was “inactive” and the Activity (HFF [12]) was “Non-toxic”. The DC50 ([13]; read-out: DC50) was over 8000 nM, the ΔTm (Homo sapiens [14]) was 19 °C and the Activity (HEK-293T [15]) was “Active”. The Drug uptake [16] was “Active”, the Kd [17] was 50 nM and the DC50 ([18]; read-out: DC50) was 7710 nM. The Activity (Homo sapiens [19]) was “Active”, the Drug uptake [20] was “Active” and the DC50 [21] was 1120 nM. The Kd [22] was 30 nM, the Activity (HFF [23]) was “Non-toxic” and the IC50 [24] was 600 nM. The Activity (A549) was “Active”.

In the case of `CN1CCN(CCCCn2c3ccc(-c4nc5cc(N6CCN(C)CC6)ccc5[nH]4)cc3c3cc(-c4nc5cc(N6CCN(C)CC6)ccc5[nH]4)ccc32)CC1`, the Kd [1] is reported as 100 nM, the Kd (Calf thymus DNA [2]) is reported as 196000 nM and the Activity (HeLa [3]) is reported as “Active”. For the same compound, the Activity (HeLa [4]) was 25%, the Activity (Calf thymus DNA [5]) was “inactive” and the Drug uptake [6] was “Active”. For the same compound, the Activity (Homo sapiens [7]) was “Active”, the Kd [8] was 150 nM and the inhibition (HEK-293T [9]) was “Active”. For the same compound, the IC50 (HEK-293T [10]) was 8000 nM, the Activity (Calf thymus DNA [11]) was “inactive” and the Activity (HFF [12]) was “Non-toxic”. The DC50 [13] was “Not Active”, the ΔTm (Homo sapiens [14]) was 16 °C and the Activity (HEK-293T [15]) was “Active”. For the same compound, the Drug uptake [16] was “Active”, the Kd [17] was 340 nM and the DC50 [18] was “Not Active”. The Activity (Homo sapiens [19]) was “inactive”, the Drug uptake [20] was “Active” and the DC50 [21] was 610 nM. The Kd [22] was 130 nM, the Activity (HFF [23]) was “Non-toxic” and the IC50 [24] was 900 nM. The Activity (A549) was “Active”.
